Among the data in ChEMBL document CHEMBL1133135, “Grignard-mediated synthesis and preliminary biological evaluation of novel 3-substituted farnesyl diphosphate analogues” (Bioorg Med Chem Lett, 2000) are Krel and Km values, retold here.

One series has as its target Protein farnesyltransferase (Homo sapiens) (UniProt P49354+P49356). Kind of series: Relative Vmax for Farnesyltransferase at 10 uM. It counts as protein-complex assay. The gist of the method: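 Baculovirus-expressed, purified recombinant mammalian FTase in a continuous fluorometric assay with dansyl-GCVLS-OH peptide cosubstrate, testing each FPP analogue as alternative prenyl donor. Relative Vmax is the Vmax with analogue at 10 μM divided by the Vmax with FPP at 10 μM under the same conditions. Analogue concentrations were checked by phosphate analysis.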
Consider `C=C/C(=C\COP(=O)(O)OP(=O)(O)O)CC/C=C(\C)CCC=C(C)C`, for which the Krel came to 0.521.
The same measure, in the same setting: the value for `CC(C)=CCC/C(C)=C/CC/C(=C/COP(=O)(O)OP(=O)(O)O)CC(C)(C)C` was 0.042.
On the same count and under the same terms, the value for `CC(C)=CCC/C(C)=C/CC/C(=C/COP(=O)(O)OP(=O)(O)O)C(C)C` was 0.013; that for `CCC/C(=C\COP(=O)(O)OP(=O)(O)O)CC/C=C(\C)CCC=C(C)C` was 0.078.
As to `CC(C)=CCC/C(C)=C/CC/C(=C/COP(=O)(O)OP(=O)(O)O)c1ccc(F)cc1`, the Krel came to 0.002.
The same measure, in the same setting: the value for `C=CC/C(=C\COP(=O)(O)OP(=O)(O)O)CC/C=C(\C)CCC=C(C)C` was 0.053; that for `CCC(C)/C(=C\COP(=O)(O)OP(=O)(O)O)CC/C=C(\C)CCC=C(C)C` (configuration not stated) was 0.
Same read-out and setting: the value for `CC(C)=CCC/C(C)=C/CC/C(=C/COP(=O)(O)OP(=O)(O)O)C1CCCC1` was 0.072; that for `CC(C)=CCC/C(C)=C/CC/C(=C/COP(=O)(O)OP(=O)(O)O)CC(C)C` was 0.
The same measure, in the same setting: the same measure for `C=C(C)/C(=C\COP(=O)(O)OP(=O)(O)O)CC/C=C(\C)CCC=C(C)C`: 0.

The subject of another series is CC(C)=CCC/C(C)=C/CC/C(C)=C/COP(=O)(O)OP(=O)(O)O.
Regarding “Protein farnesyltransferase (Homo sapiens) (from UniProt P49354+P49356)”, the Km came to 0.107 µM.

Another series has as its system CC(C)=CCC/C(C)=C/CC/C(=C/COP(=O)(O)OP(=O)(O)O)C1CCCC1. Kind of series: Km for mammalian protein Farnesyltransferase expressed in baculovirus.
For the compound “Protein farnesyltransferase (Homo sapiens) (from UniProt P49354+P49356)”, the Km is 0.102 µM.
